Laboratory results from ChEMBL document CHEMBL3421565, “β-D-2'-C-Methyl-2,6-diaminopurine Ribonucleoside Phosphoramidates are Potent and Selective Inhibitors of Hepatitis C Virus (HCV) and Are Bioconverted Intracellularly to Bioactive 2,6-Diaminopurine and Guanosine 5'-Triphosphate Forms” (J Med Chem, 2015).
pEC50: −log10 of the molar value. Active and inactive are the calls of the source. The rule behind the calls is not given here.

Experiments:
Hepatitis C virus = test: Antiviral activity against HCV infected in human HuH7 cells assessed as reduction in replicon RNA levels incubated for 5 days by RT-PCR assay; type: functional, organism-based, Hepacivirus hominis; details: Huh-7, 120 h
How it was run: (§1)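 Huh-7 clone B cells carrying HCV replicon RNA, seeded at 3000 cells/well; compounds added in dose response in triplicate right after seeding. Incubated 5 days at 37 °C, 5% CO₂. Total RNA extracted; replicon RNA and rRNA internal control co-amplified by one-step multiplex real-time RT-PCR. Antiviral effect taken as ΔCt versus no-drug control; cytotoxicity read from rRNA reduction.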

Vero = test: Cytotoxicity against African green monkey Vero cells assessed as reduction in cell viability incubated for 5 days by Cell-titer 96 aqueous one solution cell proliferation assay; type: cell-based; details: chlorocebus sabaeus, vero, 120 h
HepG2 [1] = test: Mitochondrial toxicity in human HepG2 cells assessed as effect on mitochondrial cytochrome c oxidase subunit 2 DNA level incubated for 14 days by real-time PCR method; type: cell-based; details: hepg2, 336 h
How it was run: (§2)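 HepG2 cells in DMEM with 4.5 g/L glucose and 10% heat-inactivated FBS, seeded at 5000 cells/well on collagen; compounds added 1 day later at final 1–50 μM. Medium and compound renewed every 3–4 days for 14 days; duplicates in two independent experiments. COXII mtDNA and nuclear β-actin DNA measured by real-time PCR, normalised to untreated control; IC₅₀ calculated.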

HepG2 [2] = test: Mitochondrial toxicity in human HepG2 cells assessed as effect on nuclear beta-actin DNA level incubated for 14 days by real-time PCR method; type: cell-based; details: hepg2, 336 h; how it was run: as §2
HepG2 [3] = test: Mitochondrial toxicity in human HepG2 cells assessed as induction of lactic acid levels at 10 uM incubated for 14 days; type: cell-based; details: hepg2, 336 h
How it was run: (§3)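 After 14 days of HepG2 exposure to compound (same culture regimen as the mtDNA assay), lactic acid in culture supernatant quantified with a D-/L-lactic acid kit by absorbance. Results expressed as % lactic acid over % nuclear DNA (β-actin control); mean of triplicates from a single plate.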

PBMC = test: Cytotoxicity against human PBMC assessed as reduction in cell viability incubated for 5 days by Cell-titer 96 aqueous one solution cell proliferation assay; type: cell-based; details: pbmc, 120 h
CCRF-CEM = test: Cytotoxicity against human CEM cells assessed as reduction in cell viability incubated for 5 days by Cell-titer 96 aqueous one solution cell proliferation assay; type: cell-based; details: ccrf-cem, 120 h
[4] = Cytotoxicity against human HuH7 cells assessed as reduction in rRNA levels incubated for 5 days by RT-PCR assay; type: cell-based, Huh-7; details: huh-7, 120 h; how it was run: as §1
HepG2 [5] = test: Mitochondrial toxicity in human HepG2 cells assessed as induction of lactic acid levels at 1 uM incubated for 14 days; type: cell-based; details: hepg2, 336 h; how it was run: as §3
HepG2 [6] = test: Mitochondrial toxicity in human HepG2 cells assessed as induction of lactic acid levels at 50 uM incubated for 14 days; type: cell-based; details: hepg2, 336 h; how it was run: as §3
Hepacivirus hominis [7] = test: Inhibition of HCV C-terminal His-tagged NS5Bdelta21 enzyme assessed as reduction in NS5B-mediated RNA polymerization using [32P]-GpG primer, RNA template and rNTP nucleotide mix incubated for 120 mins by PAGE method
How it was run: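 Purified NS5BΔ21 (C-terminal His tag), 1 μM, at 30 °C with 1 μM 20-mer RNA template and 1 μM ³²P-GpG primer. Buffer was 40 mM Tris pH 7.5, 6 mM NaCl, 2 mM MgCl₂. Started with 10 μM NTP mix, 1 μM competing NTP and triphosphate inhibitor at 0–100 μM. Products run on 20% denaturing PAGE and quantified; IC₅₀ calculated.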

Hepacivirus hominis [8] = test: Inhibition of HCV C-terminal His-tagged NS5Bdelta21 enzyme assessed as induction of pausing at sites of GMP incorporation during NS5B-mediated RNA polymerization using [32P]-GpG primer, RNA template and rNTP nucleotide mix incubated for 120 mins by PAGE method
How it was run: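 Purified NS5BΔ21 (C-terminal His tag), 1 μM, at 30 °C with 1 μM 20-mer RNA template and 1 μM ³²P-GpG primer. Buffer was 40 mM Tris pH 7.5, 6 mM NaCl, 2 mM MgCl₂. Started with 10 μM NTP mix, 1 μM competing NTP and triphosphate inhibitor at 0–100 μM. Stopped at 120 min with EDTA/formamide. Products run on 20% denaturing PAGE and quantified; IC₅₀ calculated.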

Hepatocyte [9] = test: Drug level in human primary hepatocytes treated with 50 uM Ethyl 3-(2-(((R)-(((2R,3R,4R,5R)-5-(2,6-Diamino-9H-purin-9-yl)-3,4-dihydroxy-4-methyltetrahydrofuran-2-yl)methoxy)(((S)-1-ethoxy-1-oxopropan-2-yl)amino)phosphoryl)oxy)phenyl)-propanoate assessed as compound formation incubated for 4 hrs at 37 degC by LC-MS/MS method; type: ADME, cell-based
How it was run: (§4)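 Freshly plated primary human hepatocytes seeded at 1 × 10⁶ per well and acclimated overnight, then given 50 μM compound for 4 h at 37 °C. After two ice-cold PBS washes, extraction ran overnight at −20 °C in 70% methanol with 20 nM ddATP. Dried extracts went to LC–MS/MS for intracellular metabolites, as three replicates from one plate, ±SD.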

[10] = Drug level in human HuH7 cells treated with 50 uM Ethyl 3-(2-(((R)-(((2R,3R,4R,5R)-5-(2,6-Diamino-9H-purin-9-yl)-3,4-dihydroxy-4-methyltetrahydrofuran-2-yl)methoxy)(((S)-1-ethoxy-1-oxopropan-2-yl)amino)phosphoryl)oxy)phenyl)-propanoate assessed as compound formation incubated for 4 hrs at 37 degC by LC-MS/MS method; type: ADME, cell-based; details: huh-7, 4 h
How it was run: (§5)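 Huh-7 cells seeded at 1 × 10⁶ per well and exposed to 50 μM compound after attachment, 4 h at 37 °C. Cells washed twice with ice-cold PBS, then extracted overnight at −20 °C in 70% methanol containing 20 nM ddATP. Supernatants were dried and analysed by LC–MS/MS for parent nucleoside and its mono-, di- and triphosphates (pmol/10⁶ cells).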

Hepatocyte [11] = test: Drug level in human primary hepatocytes treated with 50 uM beta-D-2,6-diaminopurine nucleoside assessed as compound formation incubated for 4 hrs at 37 degC by LC-MS/MS method; type: ADME, cell-based; how it was run: as §4
[12] = Drug level in human HuH7 cells treated with 50 uM beta-D-2,6-diaminopurine nucleoside assessed as compound formation incubated for 4 hrs at 37 degC by LC-MS/MS method; type: ADME, cell-based; details: huh-7, 4 h; how it was run: as §5
[13] = Drug level in human HuH7 cells treated with 50 uM Isopropyl 3-(2-(((S)-(((2R,3S,4R,5R)-5-(2,6-Diamino-9H-purin-9-yl)-3,4-dihydroxy-4-methyltetrahydrofuran-2-yl)methoxy)-(((S)-1-isopropoxy-1-oxopropan-2-yl)amino)phosphoryl)oxy)-phenyl)propanoate 15c(Sp) and Isopropyl 3-(2-(((R)-(((2R,3S,4R,5R)-5-(2,6-Diamino-9H-purin-9-yl)-3,4-dihydroxy-4-methyltetrahydrofuran-2-yl)methoxy)(((S)-1-isopropoxy-1-oxopropan-2-yl)amino)phosphoryl)oxy)phenyl)propanoate assessed as compound formation incubated for 4 hrs at 37 degC by LC-MS/MS method; type: ADME, cell-based; details: huh-7, 4 h; how it was run: as §5
Hepatocyte [14] = test: Drug level in human primary hepatocytes treated with 50 uM Isopropyl 3-(2-(((S)-(((2R,3S,4R,5R)-5-(2,6-Diamino-9H-purin-9-yl)-3,4-dihydroxy-4-methyltetrahydrofuran-2-yl)methoxy)-(((S)-1-isopropoxy-1-oxopropan-2-yl)amino)phosphoryl)oxy)-phenyl)propanoate 15c(Sp) and Isopropyl 3-(2-(((R)-(((2R,3S,4R,5R)-5-(2,6-Diamino-9H-purin-9-yl)-3,4-dihydroxy-4-methyltetrahydrofuran-2-yl)methoxy)(((S)-1-isopropoxy-1-oxopropan-2-yl)amino)phosphoryl)oxy)phenyl)propanoate assessed as compound formation incubated for 4 hrs at 37 degC by LC-MS/MS method; type: ADME, cell-based; how it was run: as §4

Structure (SMILES) | pEC50 (Hepatitis C virus) | EC90 (Hepatitis C virus) [µM] | CC50 (Vero) [µM] | CC50 (PBMC) [µM] | CC50 (CCRF-CEM) [µM] | CC50 [4] [µM] | other results
CCOC(=O)CCc1ccccc1O[P@@](=O)(N[C@@H](C)C(=O)OC(C)C)OC[C@H]1O[C@@H](n2cnc3c(N)nc(N)nc32)[C@](C)(O)[C@H]1O | 5.62 | 8.2 | > 100 |  |  |  | 
Nc1ccn([C@H]2CC[C@@H](CO)O2)c(=O)n1 [ZALCITABINE] |  |  |  |  |  |  | CC50 (HepG2 [1]): < 10 µM; CC50 (HepG2 [2]): < 10 µM; Activity (HepG2 [3]): 220%
CCOC(=O)[C@H](C)N[P@@](=O)(OC[C@H]1O[C@@H](n2cnc3c(N)nc(N)nc32)[C@](C)(O)[C@H]1O)Oc1ccccc1CCC(=O)OC(C)C | 5.85 | 6.9 |  | > 100 | > 100 |  | 
C[C@@]1(O)[C@H](O)[C@@H](CO)O[C@H]1n1cnc2c(N)nc(N)nc21 | 5.27 | > 10 | > 100 | > 100 | > 100 | > 33 | CC50 (HepG2 [1]): > 50 µM; CC50 (HepG2 [2]): > 50 µM; Activity (HepG2 [5]): 110%; Activity (HepG2 [3]): 170%; Activity (HepG2 [6]): 110%
CCOC(=O)[C@H](C)NP(=O)(OC[C@H]1O[C@@H](n2cnc3c(N)nc(N)nc32)[C@](C)(O)[C@@H]1O)Oc1ccccc1 (some centres not stated) | 6.05 | 4 | > 100 | > 100 | > 100 | > 10 | CC50 (HepG2 [1]): > 50 µM; CC50 (HepG2 [2]): > 50 µM; Activity (HepG2 [5]): 100%; Activity (HepG2 [3]): 140%; Activity (HepG2 [6]): 90%
CCOC(=O)[C@H](C)NP(=O)(OC[C@H]1O[C@@H](n2cnc3c(N)nc(N)nc32)[C@](C)(O)[C@H]1O)Oc1ccccc1CCC(=O)OC(C)C (some centres not stated) | 5.77 | 8 | > 100 |  |  |  | 
CCOC(=O)CCc1ccccc1O[P@](=O)(N[C@@H](C)C(=O)OCC)OC[C@H]1O[C@@H](n2cnc3c(N)nc(N)nc32)[C@](C)(O)[C@H]1O | 5.57 | 8.7 |  | > 100 |  |  | 
CCOC(=O)CCc1ccccc1OP(=O)(N[C@@H](C)C(=O)OCC)OC[C@H]1O[C@@H](n2cnc3c(N)nc(N)nc32)[C@](C)(O)[C@H]1O (mixture of isomers) | 5.64 | 7.3 |  |  | > 100 | > 10 | 
CC(C)OC(=O)CCc1ccccc1O[P@@](=O)(N[C@@H](C)C(=O)OC(C)C)OC[C@H]1O[C@@H](n2cnc3c(N)nc(N)nc32)[C@](C)(O)[C@H]1O | 6.00 | 2.7 |  |  | > 100 | > 10 | 
CC(C)OC(=O)CCc1ccccc1O[P@](=O)(N[C@@H](C)C(=O)OC(C)C)OC[C@H]1O[C@@H](n2cnc3c(N)nc(N)nc32)[C@](C)(O)[C@H]1O | 6.05 | 2.8 |  | > 100 | 40 |  | 
CCOC(=O)CCc1ccccc1O[P@](=O)(N[C@@H](C)C(=O)OC(C)C)OC[C@H]1O[C@@H](n2cnc3c(N)nc(N)nc32)[C@](C)(O)[C@H]1O | 5.33 | 9.7 |  | > 100 | > 100 | > 10 | 
CCOC(=O)CCc1ccccc1OP(=O)(N[C@@H](C)C(=O)OCC)OC[C@H]1O[C@@H](n2cnc3c(N)nc(N)nc32)[C@]2(C)OC(=O)O[C@@H]12 (some centres not stated) | 5.55 | 8.5 | > 100 | > 100 | > 100 | > 10 | 
C[C@@]1(O)[C@H](O)[C@@H](COP(=O)(O)OP(=O)(O)OP(=O)(O)O)O[C@H]1n1cnc2c(=O)[nH]c(N)nc21 [INX-09114] |  |  |  |  |  |  | inhibition (Hepacivirus hominis [7]): Dose-dependent effect; inhibition (Hepacivirus hominis [8]): Active; Drug metabolism (Hepatocyte [9]): metabolite_detected; Drug metabolism [10]: metabolite_detected; Drug metabolism (Hepatocyte [11]): metabolite_detected; Drug metabolism [12]: metabolite_detected; Drug metabolism [13]: metabolite_detected; Drug metabolism (Hepatocyte [14]): metabolite_detected
CCOC(=O)[C@H](C)N[P@](=O)(OC[C@H]1O[C@@H](n2cnc3c(N)nc(N)nc32)[C@](C)(O)[C@H]1O)Oc1ccccc1CCC(=O)OC(C)C | 5.04 | 26 |  |  |  | > 10 | 
Nc1ccn([C@@H]2CS[C@H](CO)O2)c(=O)n1 [LAMIVUDINE] |  |  |  |  |  |  | CC50 (HepG2 [1]): > 10 µM; CC50 (HepG2 [2]): > 10 µM; Activity (HepG2 [3]): 91%
CCOC(=O)CCc1ccccc1OP(=O)(N[C@@H](C)C(=O)OC(C)C)OC[C@H]1O[C@@H](n2cnc3c(N)nc(N)nc32)[C@](C)(O)[C@H]1O (some centres not stated) | 5.66 | 9 |  |  |  |  | 
